Data set [1] can be described thus: Kinetic aqueous solubility by nephelometry, pH 6.5. In kind it is physicochemical. As to conditions: phosphate buffer, pH 6.5, aqueous buffer, kinetic from dmso stock. The method, boiled down: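 Test compound in DMSO was spiked into pH 6.5 phosphate buffer (final DMSO 1 v/v %) and incubated 30 min at room temperature. A solubility range was assigned by nephelometry.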

Data set [2] in a line: In vitro metabolism in human liver microsomes. Type of data set: in vitro ADME. The conditions noted are these: for microsomal CLint: human, liver microsomes; for predicted Eh (H): predicted hepatic extraction ratio, human liver microsomes. The method, boiled down: (§1)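 Liver microsomes at 0.4 or 0.5 mg/mL protein were incubated at 37 °C with 0.5 or 1 μM test compound. Remaining compound in the supernatant was quantified by LC–MS at time points over 0–60 min. In vitro CLint and predicted hepatic extraction ratio were calculated from the depletion data.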

A short description of data set [3]: In vitro metabolism in mouse liver microsomes. The conditions noted are these: for predicted Eh (M): predicted hepatic extraction ratio, mouse liver microsomes. Type of data set: in vitro ADME. In a few lines:
as §1

Data set [4] has as its system P. falciparum 3D7 parasites. Nature of the data set: P. falciparum 3D7 growth assay. The conditions noted are these: Pf3D7 EC50 relative to 1. In kind it is cell-based.
Data set [5] is described as follows: Mouse pharmacokinetics after oral administration. Type of data set: in vivo. The method, boiled down: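 Both arms used a single oral gavage dose. Plasma arm: male Swiss outbred mice, 20 mg/kg as a suspension in 0.5% CMC, 0.5% benzyl alcohol and 0.4% Tween 80. Plasma was sampled over 24 h and measured by LC–MS. Blood arm: 10 mg/kg in 0.1% methylcellulose. Serial blood was taken 0.5–24 h, lysed with water and analysed by LC–MS/MS. Parameters came from noncompartmental analysis.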

Data set [6] deals with P. falciparum Pf3D7^0087/N9. The experiment in a line: SCID mouse model of P. falciparum infection. In kind it is in vivo. The method, boiled down: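 NOD-scid IL2Rγnull mice (23–36 g) engrafted with human erythrocytes were infected iv with 20 × 10^6 Pf3D7^0087/N9 parasites. Test compound in 1% methylcellulose was given by oral gavage once daily for 4 days from day 3 (10–60 mg/kg), with actual doses verified by measuring the formulations. Parasitemia was measured by FACS and blood drug by LC–MS–MS. ED90 was set on day 7.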

The conditions of data set [7]: previously reported; cited from earlier work.
The conditions of data set [8]: human liver microsomes; previously reported; cited from earlier work. In general terms: Liver microsomes are vesicles of endoplasmic reticulum, rich in cytochrome P450 enzymes.
The conditions of data set [9]: mouse liver microsomes, previously reported, cited from earlier work; for predicted Eh (M): predicted hepatic extraction ratio.
For data set [10] the following is noted: mouse, oral, 10 mg/kg, plasma concentrations; cited from earlier work.
The conditions of data set [11]: pH 7.4; previously reported; cited from earlier work.
Where [12] appears, read: male, Swiss outbred, plasma, 20 mg/kg.

The structures appear in SMILES notation. Converted amounts (≈) assume the structure as drawn. Where two headings read alike, the source gives them in different places. Bounds are passed on as bounds.

Turning to `Cc1noc2nc(C(F)(F)F)nc(Nc3ccc(C(F)(F)F)cc3)c12` [Compound 35, 3-Methyl-6-(trifluoromethyl)-N-(4-(trifluoromethyl)phenyl)isoxazolo[5,4-d]pyrimidin-4-amine], in data set [1], the kinetic solubility (as a rule, solubility judged after dilution from a stock solution rather than from solid) at 30 min fell in the range of 1.6 to 3.1 µg/mL (≈ 4.42 to 8.56 µM). For the same molecule, in data set [2], the microsomal CLint (as a rule, the rate of metabolic loss divided by the concentration) is 18 µL/min/mg and the “predicted Eh (H)” value is 0.41. Besides, in [3] (mouse, liver microsomes), the microsomal CLint is 36 µL/min/mg. Besides, the “predicted Eh (M)” value in data set [3] is 0.61.
With `Cc1nc(NC2CCc3ccc(Br)cc3C2)c2c(C)noc2n1` (centres unmarked) [Compound 11, N-(7-Bromo-1,2,3,4-tetrahydronaphthalen-2-yl)-3,6-dimethylisoxazolo[5,4-d]pyrimidin-4-amine], in data set [4], the “fold less potent than 1 on P. falciparum parasites” value is reported as 2–4 fold. Besides, the solubility (kinetic) at 30 min in data set [1] was below 1.6 µg/mL. Moreover, in data set [2], the microsomal CLint was 32 µL/min/mg and the “predicted Eh (H)” value is given as 0.56. Also, in data set [3] (mouse, liver microsomes), the microsomal CLint is 233 µL/min/mg. The “predicted Eh (M)” value in data set [3] is on record as 0.91.
On to `Cc1nc(NC2Cc3cc(F)c(F)cc3C2)c2c(C)noc2n1` [Compound 13, N-(5,6-Difluoro-2,3-dihydro-1H-inden-2-yl)-3,6-dimethylisoxazolo[5,4-d]pyrimidin-4-amine], for which, in [1], the solubility (kinetic) at 30 min is 3.1 to 6.3 µg/mL (≈ 9.8 to 19.9 µM). In data set [2], the microsomal CLint is 17 µL/min/mg and the “predicted Eh (H)” value is listed as 0.39. Besides, the microsomal CLint in data set [3] (mouse, liver microsomes) stood at 143 µL/min/mg. Further, the “predicted Eh (M)” value in data set [3] was 0.86. For the same molecule, in [5] (setting [12]), the AUC(0-inf) (as a rule, the area under the concentration-time curve extrapolated to infinity) came to 4.2 µM·h; the highest level (Cmax) was 2100 nM; the Tmax (as a rule, the time from dosing to the highest level) came to 60 min.
As to `Cc1nc(Nc2ccc(C(F)(F)F)cc2)c2c(C(F)(F)F)noc2n1` [Compound 31, 6-Methyl-3-(trifluoromethyl)-N-(4-(trifluoromethyl)phenyl)isoxazolo[5,4-d]pyrimidin-4-amine], the kinetic solubility at 30 min in data set [1] fell in the range of 1.6 to 3.1 µg/mL (≈ 4.42 to 8.56 µM). In data set [2], the microsomal CLint is 13 µL/min/mg and the “predicted Eh (H)” value is on record as 0.33. In data set [3] (mouse, liver microsomes), this molecule gave a microsomal CLint of 76 µL/min/mg. Besides, the “predicted Eh (M)” value in data set [3] is 0.77.
Take `Cc1nc(Nc2ccc(S(F)(F)(F)(F)F)cc2)c2c(C)noc2n1` [Compound 14, 3,6-Dimethyl-N-(4-(pentafluoro-l6-sulfanyl)phenyl)isoxazolo[5,4-d]pyrimidin-4-amine]: the “fold less potent than 1 on P. falciparum parasites” value in data set [4] is given as 2–4 fold. Also, in data set [1], the kinetic solubility at 30 min was 6.3 to 12.5 µg/mL (≈ 17.2 to 34.1 µM). In data set [2], the microsomal CLint amounted to 20 µL/min/mg and the “predicted Eh (H)” value is given as 0.44. In data set [3] (mouse, liver microsomes), the microsomal CLint was 38 µL/min/mg. Further, in data set [3], the “predicted Eh (M)” value was 0.63. In data set [5] (whole blood, 10 mg/kg), the AUC(0-inf) was determined as 3.8 µM·h, the highest level (Cmax) was 1300 nM and the Tmax came out at 45 min. Besides, the “ED90 (90% reduction in parasitemia)” value in [6] (SCID mice, oral QD for 4 days, data collected 24 h after the last dose) was around 63 mg/kg. In data set [6] (same SCID model, once daily (QD) dosing, comparison with 1 from ref 26), the “ED90 fold higher than that for 1” value is listed as at least 8 fold.
Take `Cc1nc(NC2CCc3cc(Cl)ccc3C2)c2c(C)noc2n1` (centres unmarked) [Compound 10, N-(6-Chloro-1,2,3,4-tetrahydronaphthalen-2-yl)-3,6-dimethylisoxazolo[5,4-d]pyrimidin-4-amine]: the solubility (kinetic) at 30 min in data set [1] was in the range of 1.6 to 3.1 µg/mL (≈ 4.87 to 9.43 µM). Further, in data set [2], the microsomal CLint was 23 µL/min/mg and the “predicted Eh (H)” value is 0.47. The same molecule showed a microsomal CLint in data set [3] (mouse, liver microsomes) of 179 µL/min/mg. For the same molecule, the “predicted Eh (M)” value in data set [3] is on record as 0.89.
Take `Cc1nc(NC2CCc3cc(Br)ccc3C2)c2c(C)noc2n1` (centres unmarked) [Compound 12, N-(6-Bromo-1,2,3,4-tetrahydronaphthalen-2-yl)-3,6-dimethylisoxazolo[5,4-d]pyrimidin-4-amine]: the solubility (kinetic) at 30 min in data set [1] was below 1.6 µg/mL. Moreover, the microsomal CLint in [2] stood at 19 µL/min/mg; in [3] (mouse, liver microsomes), 138 µL/min/mg. Besides, the “predicted Eh (H)” value in data set [2] is on record as 0.42. The “predicted Eh (M)” value in [3] was 0.86.
The like results for `Cc1nc(NC2Cc3cc(F)c(F)cc3C2)c2c(C(F)(F)F)noc2n1` [Compound 30, N-(5,6-Difluoro-2,3-dihydro-1H-inden-2-yl)-6-methyl-3-(Trifluoromethyl)isoxazolo[5,4-d]pyrimidin-4-amine] were, in that order, 1.6 to 3.1 µg/mL (≈ 4.32 to 8.37 µM), 26 µL/min/mg, 328 µL/min/mg, 0.5 and 0.93.
`Cc1nc(Nc2ccc(C(F)(F)F)cc2)c2c(C)noc2n1` [Compound 15, 3,6-Dimethyl-N-(4-(trifluoromethyl)phenyl)isoxazolo[5,4-d]pyrimidin-4-amine] had a kinetic solubility at 30 min in data set [1] of 6.3 to 12.5 µg/mL (≈ 20.4 to 40.5 µM). Also, the microsomal CLint in [2] turned out to be 24 µL/min/mg; in [3] (mouse, liver microsomes), 28 µL/min/mg. In addition, in [2], the “predicted Eh (H)” value is given as 0.48. Also, the “predicted Eh (M)” value in data set [3] was 0.55.
Consider `Cc1cc(Nc2ccc(S(F)(F)(F)(F)F)cc2)n2nc(C(C)(F)F)nc2n1` [Compound 1], for which the “kinetic solubility pH 6.5” value in [7] is reported as 12.5–25 μg/mL. Besides, the “CLint (H)” value in data set [8] is reported as 4.3 μL/min/mg protein. Besides, in [9], the “CLint (M)” value was 2.8 μL/min/mg protein and the “predicted Eh (M)” value is <0.2/<0.2. Also, the AUCinf in data set [10] is 23 µM·h.
Consider `Cc1nc(Nc2ccc(C)c(Cl)c2)c2c(C)noc2n1` [Compound 3], for which the intrinsic metabolic clearance (microsomal CLint) in data set [2] is 6.2 µL/min/mg. Besides, in [3] (mouse, liver microsomes), the “CLint (M)” value is “rapidly metabolized” and the microsomal CLint was found to be 28 µL/min/mg.
`Cc1nc(Nc2ccc(C(F)(F)F)nc2)c2c(C)noc2n1` [Compound 16, 3,6-Dimethyl-N-(6-(trifluoromethyl)pyridin-3-yl)isoxazolo[5,4-d]pyrimidin-4-amine] came in with a solubility (kinetic) at 30 min in data set [1] of 25 to 50 µg/mL (≈ 80.8 to 162 µM). Besides, the microsomal CLint came out at 8 µL/min/mg in data set [2] and 13 µL/min/mg in [3] (mouse, liver microsomes). Further, the “predicted Eh (H)” value in data set [2] is given as 0.25. For the same molecule, in data set [3], the “predicted Eh (M)” value was 0.36.
For `Cc1nc(Nc2ccc(S(F)(F)(F)(F)F)cc2)c2c(C(F)(F)F)noc2n1` [Compound 32, 6-Methyl-N-(4-(pentafluoro-l6-sulfanyl)phenyl)-3-(trifluoromethyl)isoxazolo[5,4-d]pyrimidin-4-amine], in data set [1], the solubility (kinetic) at 30 min is below 1.6 µg/mL. For the same molecule, in data set [2], the intrinsic metabolic clearance (microsomal CLint) was found to be 13 µL/min/mg and the “predicted Eh (H)” value is recorded as 0.34. Moreover, in data set [3] (mouse, liver microsomes), the microsomal CLint came to 73 µL/min/mg. Also, in data set [3], the “predicted Eh (M)” value is 0.76.
For `Cc1noc2nc(C(F)(F)F)nc(Nc3ccc(S(F)(F)(F)(F)F)cc3)c12` [Compound 36, 3-Methyl-N-(4-(pentafluoro-l6-sulfanyl)phenyl)-6-(trifluoromethyl)isoxazolo[5,4-d]pyrimidin-4-amine], the kinetic solubility at 30 min in data set [1] fell in the range of 1.6 to 3.1 µg/mL (≈ 3.81 to 7.38 µM). Also, the microsomal CLint in [2] is 10 µL/min/mg; in [3] (mouse, liver microsomes) it was 26 µL/min/mg. Moreover, the “predicted Eh (H)” value in data set [2] is 0.28. For the same molecule, the “predicted Eh (M)” value in [3] was 0.53.
Take `Cc1cc(Nc2ccc(C(F)(F)F)nc2)n2nc(C(C)(F)F)nc2n1` [Compound 2]: in data set [11], the “log DpH7.4” value is on record as 2.5. The “kinetic solubility pH 6.5” value in data set [7] is above 100 μg/mL. In addition, the “CLint (H)” value in [8] is reported as 2.2 μL/min/mg protein. Besides, in data set [9], the “CLint (M)” value is recorded as below 7 μL/min/mg protein and the “predicted Eh (M)” value is on record as below 0.01.
For the molecule `Cc1nc(NC2CCc3ccc(Cl)cc3C2)c2c(C)noc2n1` (centres unmarked) [Compound 9, N-(7-Chloro-1,2,3,4-tetrahydronaphthalen-2-yl)-3,6-dimethylisoxazolo[5,4-d]pyrimidin-4-amine], the “fold less potent than 1 on P. falciparum parasites” value in data set [4] is listed as 2–4 fold. The molecule further displayed a solubility (kinetic) at 30 min in data set [1] of 1.6 to 3.1 µg/mL (≈ 4.87 to 9.43 µM). The microsomal CLint was 36 µL/min/mg in data set [2] and 183 µL/min/mg in data set [3] (mouse, liver microsomes). The “predicted Eh (H)” value in [2] is 0.59. The “predicted Eh (M)” value in [3] is 0.89.

(Values after paper PMC6120730 (ACS Omega, 2018).)
